# Screens as filed in PubChem.
# Most compounds without a hit are left out; they make up all but 3.5% or so of the library.
# STAT3 activator: increases IL-6 driven STAT3 reporter signal; U3A cells, IL-6 STAT3-luciferase reporter, luminescence; 100% = signal with IL-6 EC80 alone; activation (% of control), % at 5.6 µM; 190,000 compounds, 0.91% hits;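 active means activation above the screen-wide mean of compound activation plus 3 SD, cut at about 130% in these data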;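 further: 0% = background luminescence of wells with medium and substrate only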
#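 Material: human U3A cells carrying STAT3-luciferase construct. Measured by: reporter luminescence signal. Timing: compound 1 h, then IL-6 6 h at 37 °C.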
# AHR activator: activates the human aryl hydrocarbon receptor; P35869; 320,000 compounds, 2.5% hits; AHR-responsive luciferase reporter cells, luminescence; activation, % at 5 µM; in the data active means activation above about 47%;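 further: 0% = vehicle wells and 100% = reference agonist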
# FXIa inh: blocks human coagulation factor XIa protease activity | P03951 | purified FXIa, Boc-Glu-Ala-Arg-AMC fluorogenic substrate | inhibition, % at 5 µM | 220,000 compounds, 0.14% hits;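 active means inhibition of at least 40%; inactive means inhibition below 40%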;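 further: fluorescence of freed AMC excited at 355 nm; 0% = enzyme without compound and 100% = no enzyme blank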
# FXIIa inh 1536: factor XIIa (human) inhibition. 220,000 compounds, 0.3% hits. P00748. inhibition, % at 5 µM. purified FXIIa, Boc-QGR-AMC fluorogenic substrate, 2 h; in the data active means inhibition above about 40%;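 further: 0% = enzyme with no compound and 100% = blank without enzyme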
# KLK5 inh: inhibitors of human kallikrein 5 | Q9Y337 | recombinant hK5, fluorogenic AMC substrate cleavage | inhibition, % at 5 µM | 210,000 compounds, 0.59% hits;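 active means inhibition of 40% or more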;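 further: 0% = enzyme controls without compound and 100% = no-enzyme blanks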
# Target sequence (Q9Y337 67-293 limits assumed): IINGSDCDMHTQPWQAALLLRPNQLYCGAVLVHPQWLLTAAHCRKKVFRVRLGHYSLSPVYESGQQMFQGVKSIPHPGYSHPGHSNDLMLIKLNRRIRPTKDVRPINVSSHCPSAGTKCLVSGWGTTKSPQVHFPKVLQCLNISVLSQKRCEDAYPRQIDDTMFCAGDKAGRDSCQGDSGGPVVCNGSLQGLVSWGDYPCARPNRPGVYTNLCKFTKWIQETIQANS
# Thrombin inh: blocks human thrombin protease activity. inhibition, % at 5 µM. 220,000 compounds, 0.26% hits. P00734. alpha-thrombin, Boc-VPR-AMC fluorogenic substrate cleavage;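 active means inhibition at or above 40%; inactive means inhibition below 40%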;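 further: 0% = enzyme with no compound and 100% = wells without enzyme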
#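 Test system: human alpha-thrombin protein / Dosing: one concentration per compound, 5 µM, with 0.2% DMSO / Medium: pH 7.5 Tris-saline with Tween 20 / Benchmarks: no-compound enzyme wells and no-enzyme blanks / Read-out basis: percent inhibition of thrombin substrate cleavage / Timing: reaction at room temperature / Measured by: fluorescence, ex 355 nm, em 460 nm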
# AHR act confirm: human AHR activation, confirmation | 2,300 compounds, 87% hits | shares compounds with AHR activator | activation, % at 9 µM | human cells, AHR-responsive luciferase reporter, luminescence; in the data active means activation above about 49%;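 further: HepG2 hepatoma cells carrying a DRE-driven firefly luciferase reporter; 0% = vehicle wells and 100% = reference agonist wells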
# PXR act counter: PXR activation, counter-screen for AHR activators; shares compounds with AHR activator; cell-based PXR reporter, luciferase luminescence; activation, % at 11.6 µM; 2,300 compounds, 88% hits; AID 434939; in the data active means activation above about 11%;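 further: human hepatoma DPX-2 cells expressing full-length human PXR; 0% = DMSO and 100% = reference agonist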
# * = called active by the depositor; . = no result shown.
SMILES,STAT3 activator,AHR activator,FXIa inh,FXIIa inh 1536,KLK5 inh,Thrombin inh,AHR act confirm,PXR act counter
O=C(Nc1cccc(-c2cn3ccsc3n2)c1)c1ccccc1,89,82*,-3,5,-6,-3,72*,14*
COc1ccccc1/C=N/NC(=O)c1sc(C)nc1C,92,28,1,.,4,-3,.,.
CCOC(=O)C1CCCN(S(=O)(=O)c2cc3c4c(c2)CCC(=O)N4CCC3)C1 (stereo unspecified),.,0,.,.,.,.,.,.
Fc1ccc2nc(Nc3nc4cc5c(cc4s3)OCO5)sc2c1,103,119*,3,4,-84,-8,80*,19*
O=C(NCCCn1ccnc1)c1cc(-c2cccs2)on1,123,143*,0,-3,-8,-9,458*,46*
COc1ccc(C(=O)O/N=C(\N)c2ccccc2)c(OC)c1,38,97*,5,9,-5,4,56*,4
Cn1cccc1-c1cc(C(=O)N/N=C/C=C/c2ccccc2)[nH]n1,82,-1,5,9,2,.,.,.
O=C(O)C=C1CCN(c2ncc(C(F)(F)F)cc2Cl)CC1,109,4,1,17,-8,3,.,.
COc1ccc(C(=O)N/N=C/c2sc3ccccc3c2O)cc1,87,24,8,16,-42,0,.,.
CC(=O)Nc1c(C(=O)c2ccc(F)cc2)oc2ccccc12,88,155*,-2,7,3,0,126*,39*
O=C(CN1CCCc2ccccc21)N/N=C/c1ccccc1,120,87*,9,5,-4,3,25,40*
S=C(Nc1ccc(Cl)cc1)c1nc2ccccc2s1,123,130*,-1,6,-137,-3,112*,13*
Cc1nn(Cc2ccc(F)cc2)c2sc(C(=O)Nc3nccs3)cc12,97,96*,1,-5,-15,-4,109*,38*
COc1ccc(-c2nn(C)c3sc(C(=O)NCc4ccco4)cc23)cc1OC,100,134*,5,17,-24,1,112*,35*
CCCN1Cc2cccc(C(=O)NCc3ccc4c(c3)OCO4)c2C1=O,99,80*,-2,11,-18,1,50*,141*
CN1C(=O)/C(=C/c2ccc(C(=O)Nc3ccc(O)cc3C(=O)O)cc2)SC1=S,.,3,.,.,.,.,.,.
COc1ccc(-c2cn3cccnc3n2)cc1NC(=O)C1CC1,108,45,0,12,-17,-1,.,.
Cc1cc(/C=C(\C#N)C(=O)NCc2ccco2)c(C)n1C1CCCC1,99,9,-1,8,4,-3,.,.
Cc1ccc(-c2nc3cc(N)ccc3o2)cc1Br,.,22,.,.,.,.,.,.
Clc1ccc(-c2nc3ncccn3c2Cl)cc1,108,87*,-8,-5,-11,-19,148*,55*
O=C(N/N=C/c1ccc(O)cc1)c1ccc(COc2cc(Cl)ccc2Cl)o1,80,115*,1,4,-4,-5,83*,28*
COc1cccc(OCC(=O)N2CCCc3ccccc32)c1,.,-2,.,.,.,.,.,.
CC(=O)Nc1ccc(-c2csc(NC(C)c3ccccc3)n2)cc1 (stereo unspecified),97,0,-4,6,-3,-8,.,.
O=C(N/N=C\c1ccccc1)c1ccccc1-n1cccc1,114,92*,-3,7,5,-15,111*,38*
O=C(CN1CCCCC1)Nc1nnc(-c2ccccc2)s1,104,109*,5,10,-28,0,132*,27*
Cc1ccc(NC(=O)c2ccco2)c(NC(=O)c2ccccc2C)c1,.,45,.,.,.,.,.,.
Cc1ccnc(SCC(=O)c2ccc(Br)cc2)c1C#N,109,125*,1,6,-4,0,125*,93*
CCn1c(-c2ccccc2)csc1=Nc1ccc(O)cc1,122,9,4,8,16,4,.,.
CC1CCN(S(=O)(=O)c2cc(F)ccc2CN2C(=O)c3cccnc3C2=O)CC1,.,-1,.,.,.,.,.,.
O=C1c2ccccc2NC(c2ccc3c(c2)OCO3)N1O (stereo unspecified),102,122*,1,15,-25,0,133*,25*
